Reference: ChEMBL document CHEMBL1140884, “Oligodeoxyribonucleotide-based antagonists for Toll-like receptors 7 and 9” (2009)
Active and inactive are the calls of the source.

How the values were obtained:
PBMC [1] = experiment: Induction of MIP1beta secretion in human PBMC; type: functional, cell-based
Summary of the method: (§1)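 Human PBMCs (5×10^6/mL; 1×10^6 per well) were cultured 24 h with TLR9 agonist 5 µg/mL or TLR7/8 agonist 100 µg/mL, alone or with antagonist at 1:4. Compounds were dissolved in PBS. Supernatant cytokines were measured by Luminex human 25-plex bead assay. One representative donor of six.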

PBMC [2] = experiment: Induction of IL6 secretion in human PBMC; type: functional, cell-based; summary of the method: as §1
PBMC [3] = experiment: Induction of IFN-gamma secretion in human PBMC; type: functional, cell-based; summary of the method: as §1
[4] = target: T1, Toll-like receptor 9 (Homo sapiens) (UniProt Q9NR96); experiment: Agonist activity at TLR9 in human PBMC assessed as NF-kappaB activation at 5 ug/mL; type: functional
T1 sequence (whole entry): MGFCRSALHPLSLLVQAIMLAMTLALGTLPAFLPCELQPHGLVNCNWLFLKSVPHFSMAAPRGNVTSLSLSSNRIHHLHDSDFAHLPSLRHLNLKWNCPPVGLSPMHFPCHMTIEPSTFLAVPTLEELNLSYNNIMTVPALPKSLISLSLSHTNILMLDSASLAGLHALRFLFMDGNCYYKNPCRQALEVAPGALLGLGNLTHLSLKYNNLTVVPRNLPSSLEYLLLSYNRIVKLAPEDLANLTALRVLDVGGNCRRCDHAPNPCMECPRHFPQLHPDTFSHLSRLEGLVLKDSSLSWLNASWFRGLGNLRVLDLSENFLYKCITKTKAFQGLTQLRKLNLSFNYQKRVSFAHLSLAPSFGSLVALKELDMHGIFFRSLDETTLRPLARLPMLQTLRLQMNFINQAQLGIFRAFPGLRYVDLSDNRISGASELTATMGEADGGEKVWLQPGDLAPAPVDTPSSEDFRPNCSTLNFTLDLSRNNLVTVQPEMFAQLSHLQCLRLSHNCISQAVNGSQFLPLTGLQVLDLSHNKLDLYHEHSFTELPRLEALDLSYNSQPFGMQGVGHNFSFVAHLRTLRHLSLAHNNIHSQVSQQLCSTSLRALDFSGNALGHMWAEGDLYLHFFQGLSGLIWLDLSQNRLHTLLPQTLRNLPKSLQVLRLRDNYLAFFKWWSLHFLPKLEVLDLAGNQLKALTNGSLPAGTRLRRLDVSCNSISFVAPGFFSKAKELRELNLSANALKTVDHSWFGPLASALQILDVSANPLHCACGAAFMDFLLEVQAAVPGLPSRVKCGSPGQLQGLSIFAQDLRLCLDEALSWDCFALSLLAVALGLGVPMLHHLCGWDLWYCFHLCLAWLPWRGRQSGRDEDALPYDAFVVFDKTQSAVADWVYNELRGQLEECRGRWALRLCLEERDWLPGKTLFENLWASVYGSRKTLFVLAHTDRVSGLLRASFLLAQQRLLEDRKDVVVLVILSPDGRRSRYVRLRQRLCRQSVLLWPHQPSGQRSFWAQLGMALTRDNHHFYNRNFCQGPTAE
Summary of the method: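 Human PBMCs from healthy-donor blood (Ficoll) plated at 1×10^7 cells/well, stimulated for 2 h. Nuclear extracts analysed for NF-κB binding by EMSA on native polyacrylamide gels with autoradiography. One representative donor of three.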

PBMC [5] = experiment: (§2) Induction of IP10 secretion in human PBMC; type: functional, cell-based; summary of the method: as §1
PBMC [6] = experiment: Induction of MCP1 secretion in human PBMC; type: functional, cell-based; summary of the method: as §1
PBMC [7] = experiment: Induction of IL12 secretion in human PBMC; type: functional, cell-based; summary of the method: as §1
PBMC [8] = experiment: Induction of MIG secretion in human PBMC; type: functional, cell-based; summary of the method: as §1
PBMC [9] = experiment: Induction of TNFalpha secretion in human PBMC; type: functional, cell-based; summary of the method: as §1
PBMC [10] = experiment: Induction of IFNalpha secretion in human PBMC; type: functional, cell-based; summary of the method: as §1
PBMC [11] = experiment: as §2; type: functional, cell-based; summary of the method: as §1; remark: listed apart in the source
[12] = target: T2, Toll-like receptor 9 (Mus musculus) (UniProt Q9EQU3); experiment: Agonist activity at TLR9 in mouse J774 cells assessed as of NF-kappaB activation; type: functional, cell-based
T2 sequence (whole entry): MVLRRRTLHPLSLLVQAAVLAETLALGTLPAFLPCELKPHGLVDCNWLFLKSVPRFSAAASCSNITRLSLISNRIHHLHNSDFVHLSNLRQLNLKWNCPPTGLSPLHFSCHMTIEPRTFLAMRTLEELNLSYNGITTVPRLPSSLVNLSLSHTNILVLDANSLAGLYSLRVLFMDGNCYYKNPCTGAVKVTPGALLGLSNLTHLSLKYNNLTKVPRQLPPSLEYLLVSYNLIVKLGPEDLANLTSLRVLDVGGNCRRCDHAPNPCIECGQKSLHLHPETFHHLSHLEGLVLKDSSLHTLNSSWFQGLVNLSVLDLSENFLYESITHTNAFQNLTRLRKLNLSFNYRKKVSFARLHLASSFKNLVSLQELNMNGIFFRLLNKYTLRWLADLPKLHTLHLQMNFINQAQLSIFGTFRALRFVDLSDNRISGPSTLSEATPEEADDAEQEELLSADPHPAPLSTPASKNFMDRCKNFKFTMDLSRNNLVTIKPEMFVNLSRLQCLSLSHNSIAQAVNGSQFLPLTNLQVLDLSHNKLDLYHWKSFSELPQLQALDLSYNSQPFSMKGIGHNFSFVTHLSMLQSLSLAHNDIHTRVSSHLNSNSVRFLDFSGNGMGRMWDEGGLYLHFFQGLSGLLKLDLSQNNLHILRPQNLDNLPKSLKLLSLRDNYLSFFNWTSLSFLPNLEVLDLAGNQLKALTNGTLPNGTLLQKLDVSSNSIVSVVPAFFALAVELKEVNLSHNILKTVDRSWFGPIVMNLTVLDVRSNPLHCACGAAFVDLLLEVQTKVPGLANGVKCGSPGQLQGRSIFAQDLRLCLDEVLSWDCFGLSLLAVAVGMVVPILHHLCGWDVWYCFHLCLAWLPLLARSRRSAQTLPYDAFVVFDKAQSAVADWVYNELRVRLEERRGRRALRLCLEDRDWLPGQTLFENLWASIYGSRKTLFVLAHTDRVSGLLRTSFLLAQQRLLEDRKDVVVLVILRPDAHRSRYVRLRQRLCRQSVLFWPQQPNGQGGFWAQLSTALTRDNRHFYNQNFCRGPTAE
Summary of the method: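 Murine J774 macrophages grown in DMEM with 10% FBS and plated at 5×10^6 cells/well. Nuclear extracts taken 1 h after agonist addition. NF-κB detected by EMSA on native polyacrylamide gels with autoradiography.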

Mus musculus [13] = experiment: Induction of IP10 secretion in C57BL/6 mouse at 0.25 mg/kg, sc; type: functional, organism-based; set-up: dose 0.25 mg/kg
Summary of the method: (§3)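 Female C57BL/6 mice, 6–8 weeks old (n=3), were injected sc with single compounds at 0.25 or 20 mg/kg. Serum was collected by retro-orbital bleed 2 h later and cytokines were measured by Luminex mouse 20-plex assay.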

Mus musculus [14] = experiment: Induction of cytokine KC secretion in C57BL/6 mouse at 0.25 mg/kg, sc; type: functional, organism-based; set-up: dose 0.25 mg/kg; summary of the method: as §3
Mus musculus [15] = experiment: Induction of IL6 secretion in C57BL/6 mouse at 0.25 mg/kg, sc; type: functional, organism-based; set-up: dose 0.25 mg/kg; summary of the method: as §3
[16] = target: T2, Toll-like receptor 9 (Mus musculus); experiment: Agonist activity at mouse TLR9 expressed in HEK293 cells assessed as activation of NF-kappaB at 10 ug/mL by SEAP reporter gene assay; type: functional, cell-based
Summary of the method: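 HEK293 cells stably expressing mouse TLR9 were transiently transfected with a SEAP reporter for 6 h. Compounds were added at 10 µg/mL for 18 h. SEAP was read with Quanti-Blue substrate and expressed as fold change in NF-κB activity.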

Mus musculus [17] = experiment: Induction of cytokine MCP1 secretion in C57BL/6 mouse at 0.25 mg/kg, sc; type: functional, organism-based; set-up: dose 0.25 mg/kg; summary of the method: as §3
Mus musculus [18] = experiment: Induction of IL10 secretion in C57BL/6 mouse at 0.25 mg/kg, sc; type: functional, organism-based; set-up: dose 0.25 mg/kg; summary of the method: as §3
Mus musculus [19] = experiment: Induction of cytokine MIG secretion in C57BL/6 mouse at 0.25 mg/kg, sc; type: functional, organism-based; set-up: dose 0.25 mg/kg; summary of the method: as §3
Mus musculus [20] = experiment: Induction of IL12 secretion in C57BL/6 mouse at 0.25 mg/kg, sc; type: functional, organism-based; set-up: dose 0.25 mg/kg; summary of the method: as §3

Measured: Activity

Cc1cn([C@H]2C[C@H](OP(=O)(S)OC[C@H]3O[C@@H](n4ccc(N)nc4=O)C[C@@H]3OP(=O)(S)OC[C@H]3O[C@@H](n4cc(C)c(=O)[nH]c4=O)C[C@@H]3OP(=O)(S)OC[C@H]3O[C@@H](n4cnc5c(=O)[nH]c(N)nc54)C[C@@H]3OP(=O)(S)OC[C@H]3O[C@@H](n4cc(C)c(=O)[nH]c4=O)C[C@@H]3OP(=O)(S)OC[C@H]3O[C@@H](n4ccc(N)nc4=O)C[C@@H]3OP(=O)(S)OC[C@H]3O[C@@H](n4ccc5c(N)ncnc54)C[C@@H]3OP(=O)(S)OC[C@H]3O[C@@H](n4cc(C)c(=O)[nH]c4=O)C[C@@H]3OP(=O)(S)OC[C@H]3O[C@@H](n4cc(C)c(=O)[nH]c4=O)C[C@@H]3OP(=O)(S)OC[C@H]3O[C@@H](n4ccc(N)nc4=O)C[C@@H]3OP(=O)(S)OC[C@H]3O[C@@H](n4cc(C)c(=O)[nH]c4=O)C[C@@H]3OP(=O)(S)OCC(O)COP(=O)(S)O[C@H]3C[C@H](n4cc(C)c(=O)[nH]c4=O)O[C@@H]3COP(=O)(S)O[C@H]3C[C@H](n4ccc(N)nc4=O)O[C@@H]3COP(=O)(S)O[C@H]3C[C@H](n4cc(C)c(=O)[nH]c4=O)O[C@@H]3COP(=O)(S)O[C@H]3C[C@H](n4cc(C)c(=O)[nH]c4=O)O[C@@H]3COP(=O)(S)O[C@H]3C[C@H](n4ccc5c(=O)[nH]c(N)nc54)O[C@@H]3COP(=O)(S)O[C@H]3C[C@H](n4ccc(N)nc4=O)O[C@@H]3COP(=O)(S)O[C@H]3C[C@H](n4cc(C)c(=O)[nH]c4=O)O[C@@H]3COP(=O)(S)O[C@H]3C[C@H](n4cnc5c(=O)[nH]c(N)nc54)O[C@@H]3COP(=O)(S)O[C@H]3C[C@H](n4cc(C)c(=O)[nH]c4=O)O[C@@H]3COP(=O)(S)O[C@H]3C[C@H](n4ccc(N)nc4=O)O[C@@H]3COP(=O)(S)O[C@H]3C[C@H](n4cc(C)c(=O)[nH]c4=O)O[C@@H]3CO)[C@@H](CO)O2)c(=O)[nH]c1=O (stereo not given in full)
active: PBMC [1] | PBMC [2] | PBMC [3] | [4] | PBMC [5] | PBMC [6] | PBMC [7] | PBMC [8] | PBMC [9] | PBMC [10] | PBMC [11]

Cc1cn([C@H]2C[C@H](OP(=O)(S)OC[C@H]3O[C@@H](n4ccc(N)nc4=O)C[C@@H]3OP(=O)(S)OC[C@H]3O[C@@H](n4cc(C)c(=O)[nH]c4=O)C[C@@H]3OP(=O)(S)OC[C@H]3O[C@@H](n4cnc5c(=O)[nH]c(N)nc54)C[C@@H]3OP(=O)(S)OC[C@H]3O[C@@H](n4cnc5c(N)ncnc54)C[C@@H]3OP(=O)(S)OC[C@H]3O[C@@H](n4ccc(N)nc4=O)C[C@@H]3OP(=O)(S)OC[C@H]3O[C@@H](n4ccc5c(N)ncnc54)C[C@@H]3OP(=O)(S)OC[C@H]3O[C@@H](n4cc(C)c(=O)[nH]c4=O)C[C@@H]3OP(=O)(S)OC[C@H]3O[C@@H](n4cc(C)c(=O)[nH]c4=O)C[C@@H]3OP(=O)(S)OC[C@H]3O[C@@H](n4ccc(N)nc4=O)C[C@@H]3OP(=O)(S)OC[C@H]3O[C@@H](n4cc(C)c(=O)[nH]c4=O)C[C@@H]3OP(=O)(S)OCC(O)COP(=O)(S)O[C@H]3C[C@H](n4cc(C)c(=O)[nH]c4=O)O[C@@H]3COP(=O)(S)O[C@H]3C[C@H](n4ccc(N)nc4=O)O[C@@H]3COP(=O)(S)O[C@H]3C[C@H](n4cc(C)c(=O)[nH]c4=O)O[C@@H]3COP(=O)(S)O[C@H]3C[C@H](n4cc(C)c(=O)[nH]c4=O)O[C@@H]3COP(=O)(S)O[C@H]3C[C@H](n4ccc5c(=O)[nH]c(N)nc54)O[C@@H]3COP(=O)(S)O[C@H]3C[C@H](n4ccc(N)nc4=O)O[C@@H]3COP(=O)(S)O[C@H]3C[C@H](n4cnc5c(N)ncnc54)O[C@@H]3COP(=O)(S)O[C@H]3C[C@H](n4cnc5c(=O)[nH]c(N)nc54)O[C@@H]3COP(=O)(S)O[C@H]3C[C@H](n4cc(C)c(=O)[nH]c4=O)O[C@@H]3COP(=O)(S)O[C@H]3C[C@H](n4ccc(N)nc4=O)O[C@@H]3COP(=O)(S)O[C@H]3C[C@H](n4cc(C)c(=O)[nH]c4=O)O[C@@H]3CO)[C@@H](CO)O2)c(=O)[nH]c1=O (stereo not given in full)
active: [12] | Mus musculus [13] | Mus musculus [14] | Mus musculus [15] | [16] | Mus musculus [17] | Mus musculus [18] | Mus musculus [19] | Mus musculus [20]
